bCat KO growth: primary screen for growth suppressors in beta-catenin knockout HCT116 cells (colon tumor, human) | HCT116 beta-catenin knockout viability, CellTiter-Glo, 60 h; stronger effect = lower value | viability, % at 10 µM | hit rate 1.5% among 140,000;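 active = viability at or under a set limit, the compound median less 4 SD, cut at about 6% in these data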;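 also: 0% = Hyamine 1622 control at 20 µM and 100% = untreated cell control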
Fibroblast inh: antiproliferative effect on LL 47 fibroblasts – human, LL 47 cells, CellTiter-Glo luminescence, primary screen; LL 47 human lung fibroblast viability, ATP luminescence; stronger effect = lower value; viability, % at 10 µM; hit rate 1.1% among 85,000; AID 719, 2007;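 active = viability at or below 50% in the single dose screen; inactive = viability above 50%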;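 also: compound exposure lasted 72 h before the ATP readout; 100% = median luminescence of untreated cell-only wells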
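test system = LL 47 human lung fibroblasts | amount = 1,150 fibroblasts seeded per well | medium = 15% FBS in IMEM | times = overnight cell rest, 72 h compound treatment at 37 °C | measured by = CellTiter-Glo luminescence measuring cellular ATP | read-out = viability percentage against median untreated-cell control | benchmarks = cell-only wells, no compound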
H69AR growth 86K: proliferation blockers of H69AR lung cancer cells, primary screen, cell-based, human, 86K library. viability, % at 10 µM. H69AR lung tumor viability, ATP luminescence, 72 h; stronger effect = lower value. hit rate 6% among 85,000;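 active = viability at or below 40%; inactive = viability above 40%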;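 also: multidrug resistant small cell line overexpressing MRP-1 efflux transporter; 100% = mean luminescence of untreated control wells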
HCT116 PTEN-null: growth suppression of PTEN-null HCT116, primary screen, cell-based, CellTiter-Glo | HCT116 PTEN-null viability, 60 h; stronger effect = lower value | hit rate 1.2% among 140,000 | viability, % at 10 µM | AID 827, 2007;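 active = viability at or below a set limit, 4 SD under the median of all tested compounds, cut at about 3.7% in these data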;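 also: PTEN knockout HCT116 line with beta catenin targeted HCT116 as companion control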
HUVEC prolif 384: inhibitors of HUVEC proliferation, primary screen, cell-based, 384-well | CellTiter-Glo luminescence, 72 h; stronger effect = lower value | viability, % at 10 µM (by protocol) | hit rate 1.1% among 86,000;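 active = viability at or below 30%; inactive = viability above 30%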;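 also: 100% = median luminescence of DMSO-only cell control wells on each plate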
* marks the source's active call; other numbers are inactive results. The entries come from a sample that favours hits as a whole.

Results for Nc1nc(CSc2nnnn2-c2ccccc2)nc(N2CCCc3ccccc32)n1 ?
bCat KO growth: 61; Fibroblast inh: 96; H69AR growth 86K: 28*; HCT116 PTEN-null: 61; HUVEC prolif 384: 70

Results for Cc1ccc(Nc2nc(N)nc(CN3CCc4ccccc4C3)n2)cc1 ?
bCat KO growth: 61; Fibroblast inh: 95; H69AR growth 86K: 71; HCT116 PTEN-null: 69; HUVEC prolif 384: 91

Results for CCCCCCn1cnc2c(c1=O)c1nc3ccccc3nc1n2/N=C/c1ccco1 ?
bCat KO growth: 96; Fibroblast inh: 97; H69AR growth 86K: 85; HCT116 PTEN-null: 96; HUVEC prolif 384: 74

What do the screens show for `Cc1[nH]nc(Sc2ccccn2)c1[N+](=O)[O-]`?
bCat KO growth: 96; HCT116 PTEN-null: 99

How did C/C(=N\NC(=S)Nc1c(C)cccc1C)c1ccc(OC(F)F)cc1 do in these assays?
bCat KO growth: 93; HCT116 PTEN-null: 83

What do the screens show for `CC(=O)OC1c2ccccc2C(=O)N1Cc1ccccc1` (centres undefined)?
bCat KO growth: 102; Fibroblast inh: 106; H69AR growth 86K: 99; HCT116 PTEN-null: 106; HUVEC prolif 384: 89

How did CCOc1ccc(NCc2nnc(SCC(=O)Nc3cc(C)on3)n2-c2ccccc2OC)cc1 do in these assays?
bCat KO growth: 32; Fibroblast inh: 80; H69AR growth 86K: 12*; HCT116 PTEN-null: 28; HUVEC prolif 384: 65

How did CCOc1cc(-c2cc(-c3ccc(C)o3)nc(N)c2C#N)ccc1O do in these assays?
bCat KO growth: 60; Fibroblast inh: 83; H69AR growth 86K: 12*; HCT116 PTEN-null: 58; HUVEC prolif 384: 52

Results for CSc1nnc(-c2sc3cc(Cl)ccc3c2Cl)n1C ?
bCat KO growth: 64; Fibroblast inh: 93; H69AR growth 86K: 27*; HCT116 PTEN-null: 74; HUVEC prolif 384: 62

Results for O=C(Nc1ccccc1)c1ccc[nH]1 ?
bCat KO growth: 90; HCT116 PTEN-null: 100

How did C=C(C)COc1ccc(-c2[nH]ncc2Oc2ccccc2OC)c(O)c1 do in these assays?
bCat KO growth: 89; Fibroblast inh: 60; H69AR growth 86K: 1.5*; HCT116 PTEN-null: 68; HUVEC prolif 384: 50

Results for O=c1c2ccccc2nc2c3ccccc3c(N3CCOCC3)nn12 ?
Fibroblast inh: 95; H69AR growth 86K: 77; HUVEC prolif 384: 96

How did CCCCn1c(CN2CCN(c3cccc(Cl)c3)CC2)nc2c1c(=O)[nH]c(=O)n2C do in these assays?
bCat KO growth: 18; Fibroblast inh: 49*; H69AR growth 86K: 19*; HCT116 PTEN-null: 24; HUVEC prolif 384: 51

How did Cc1ccc(C(=O)/C=C\NCc2ccccc2)cc1 do in these assays?
bCat KO growth: 96; HCT116 PTEN-null: 88

Results for Cc1ccc(C(=O)N(Cc2ccccc2)C(C)(C)C)cc1C ?
bCat KO growth: 72; HCT116 PTEN-null: 68

What do the screens show for `OC1(c2cccc(C(F)(F)F)c2)CCN(c2ccc(-c3ccccc3)nn2)CC1`?
bCat KO growth: 90; Fibroblast inh: 102; HCT116 PTEN-null: 89; HUVEC prolif 384: 92

What do the screens show for `O=C1CSC(=S)N1Cc1cccnc1`?
bCat KO growth: 3.9*; Fibroblast inh: 36*; H69AR growth 86K: 1.2*; HCT116 PTEN-null: 3.2*; HUVEC prolif 384: 51

How did Cc1cc(NC(=O)CCNS(=O)(=O)c2cc(Br)cnc2N)ccc1Br do in these assays?
bCat KO growth: 71; Fibroblast inh: 91; H69AR growth 86K: 31*; HCT116 PTEN-null: 71; HUVEC prolif 384: 48

How did CC(=O)c1ccc(NC(=S)NNC(=O)c2ccncc2)cc1 do in these assays?
bCat KO growth: 90; HCT116 PTEN-null: 90

Results for COC(=O)c1sccc1NC(=O)c1ccc2c(c1)OCO2 ?
bCat KO growth: 97; Fibroblast inh: 29*; H69AR growth 86K: 39*; HCT116 PTEN-null: 89; HUVEC prolif 384: 64

How did Cc1ccccc1OCc1nc2ccccc2c(=O)n1/N=C/c1cn[nH]c1-c1ccc(Br)cc1 do in these assays?
bCat KO growth: 19; HCT116 PTEN-null: 2.7*

What do the screens show for `C=CCn1c(SCc2c(C)noc2C)nc2sc3c(c2c1=O)CCCC3`?
bCat KO growth: 23; Fibroblast inh: 89; H69AR growth 86K: 28*; HCT116 PTEN-null: 20; HUVEC prolif 384: 55

What do the screens show for `COc1ccc(C(=O)CC(=O)C(=O)NCCc2cccc(C)c2)cc1`?
bCat KO growth: 102; HCT116 PTEN-null: 91

Source: PubChem BioAssay
